Experimental data published in ChEMBL document CHEMBL1145606, “Discovery of amino-acetonitrile derivatives, a new class of synthetic anthelmintic compounds” (2008).

Tests used:
Format in all cases: functional
Haemonchus contortus [1] = test: Anthelmintic activity against benzimidazole-resistant Haemonchus contortus isolate by larva development assay
Method in brief: (§1)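 Larval development assay: test compounds were embedded in an agar-based nutritive medium that supports development from eggs to third-stage larvae (L3). Plates were incubated for 6 days at 28 °C and 80% relative humidity, and egg hatching and larval development were recorded. Values are means of three experiments.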

[2] = tested on: Trichostrongylus colubriformis; test: Anthelmintic activity against levamisole-resistant Trichostrongylus colubriformis isolate by larva development assay; method in brief: as §1
Haemonchus contortus [3] = test: Anthelmintic activity against Haemonchus contortus infected in gerbils assessed as reduction in worm count at 1 mg/kg, po; parameters: scale not given: the % may be the effect or the level left
Method in brief: (§2)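 Gerbils (Meriones unguiculatus) were artificially infected with H. contortus larvae 6 days, or T. colubriformis larvae 5 days, before treatment. They were then dosed orally or subcutaneously, and controls received a placebo formulation. Three days post-treatment the animals were sacrificed and dissected for worm recovery.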

[4] = tested on: Trichostrongylus colubriformis; test: Anthelmintic activity against Trichostrongylus colubriformis infected in gerbils assessed as reduction in worm count at 1 mg/kg, po; parameters: scale not given: the % may be the effect or the level left; method in brief: as §2
Haemonchus contortus [5] = test: Anthelmintic activity against Haemonchus contortus infected in gerbils assessed as reduction in worm count at 1 mg/kg, sc; parameters: scale not given: the % may be the effect or the level left; settings: route subcutaneous; method in brief: as §2
[6] = tested on: Trichostrongylus colubriformis; test: Anthelmintic activity against Trichostrongylus colubriformis infected in gerbils assessed as reduction in worm count at 1 mg/kg, sc; parameters: scale not given: the % may be the effect or the level left; settings: route subcutaneous; method in brief: as §2
Haemonchus contortus [7] = test: Anthelmintic activity against Haemonchus contortus infected in gerbils assessed as reduction in worm count at 3.2 mg/kg, po; parameters: scale not given: the % may be the effect or the level left; method in brief: as §2
[8] = tested on: Trichostrongylus colubriformis; test: Anthelmintic activity against Trichostrongylus colubriformis infected in gerbils assessed as reduction in worm count at 3.2 mg/kg, po; parameters: scale not given: the % may be the effect or the level left; method in brief: as §2
Haemonchus contortus [9] = test: Anthelmintic activity against Haemonchus contortus infected in gerbils assessed as reduction in worm count at 10 mg/kg, po; parameters: scale not given: the % may be the effect or the level left; method in brief: as §2
[10] = tested on: Trichostrongylus colubriformis; test: Anthelmintic activity against Trichostrongylus colubriformis infected in gerbils assessed as reduction in worm count at 10 mg/kg, po; parameters: scale not given: the % may be the effect or the level left; method in brief: as §2

## CC(C#N)(COc1cc(F)c(F)cc1C(F)(F)F)NC(=O)c1ccc(OC(F)(F)F)cc1 (stereo in doubt; 19)
Haemonchus contortus [1]
  EC100: 0.01 ppm
[2]
  EC100: 0.032 ppm
Haemonchus contortus [3]
  Activity: 99%
[4]
  Activity: 73%
Haemonchus contortus [5]
  Activity: 99%
[6]
  Activity: 75%

## CC(C#N)(COc1ccc(F)cc1Cl)NC(=O)c1ccc(OC(F)(F)F)cc1 (stereo not given)
Haemonchus contortus [1]
  EC100: 0.032 ppm
[2]
  EC100: 0.032 ppm
Haemonchus contortus [7]
  Activity: 98%
[8]
  Activity: 77%

## CC(C#N)(COc1cc(F)ccc1Br)NC(=O)c1ccc(OC(F)(F)F)cc1 (stereo not given)
Haemonchus contortus [1]
  EC100: 0.01 ppm
[2]
  EC100: 0.1 ppm
Haemonchus contortus [7]
  Activity: 90%
[8]
  Activity: 99%

## Cc1ccc(C(=O)NC(C)(C#N)COc2ccccc2Cl)cc1 (stereo not given)
Haemonchus contortus [1]
  EC100: >10 ppm
[2]
  EC100: >10 ppm

## C[C@](C#N)(COc1cc(C#N)ccc1C(F)(F)F)NC(=O)c1ccc(SC(F)(F)F)cc1 [MONEPANTEL]
Haemonchus contortus [1]
  EC100: 0.0032 ppm
[2]
  EC100: 0.01 ppm

## CC(C#N)(COc1ccc(C(F)(F)F)cc1)NC(=O)c1ccc(C(F)(F)F)cc1 (stereo not given)
Haemonchus contortus [1]
  EC100: >10 ppm
[2]
  EC100: >10 ppm

## CC(C#N)(COc1ccccc1C(F)(F)F)NC(=O)c1ccc(SC(F)(F)F)cc1 (stereo not given)
Haemonchus contortus [1]
  EC100: 0.032 ppm
[2]
  EC100: 0.032 ppm
Haemonchus contortus [9]
  Activity: 77%
[10]
  Activity: 99%

## CC(C#N)(COc1ccc(C#N)cc1C(F)(F)F)NC(=O)c1ccc(OC(F)(F)F)cc1 (stereo not given)
Haemonchus contortus [1]
  EC100: 0.032 ppm
[2]
  EC100: 0.1 ppm
Haemonchus contortus [3]
  Activity: 95%
[4]
  Activity: 98%
Haemonchus contortus [5]
  Activity: 91%
[6]
  Activity: 97%

## CC(C#N)(COc1cc(C#N)ccc1C(F)(F)F)NC(=O)c1ccc(C(F)(F)F)cc1 (stereo not given)
Haemonchus contortus [1]
  EC100: 0.032 ppm
[2]
  EC100: 0.1 ppm
Haemonchus contortus [3]
  Activity: 97%
[4]
  Activity: 87%
Haemonchus contortus [5]
  Activity: 90%
[6]
  Activity: 72%

## CC(C#N)(COc1c(Cl)cccc1Cl)NC(=O)c1ccc(C(F)(F)F)cc1 (stereo not given)
Haemonchus contortus [1]
  EC100: >10 ppm
[2]
  EC100: >10 ppm

## CC(C#N)(COc1cc(Cl)ccc1Cl)NC(=O)c1ccc(OC(F)(F)F)cc1 (stereo not given)
Haemonchus contortus [1]
  EC100: 0.01 ppm
[2]
  EC100: 0.032 ppm
Haemonchus contortus [7]
  Activity: 68%
[8]
  Activity: 89%

## CC(C#N)(COc1ccccc1Cl)NC(=O)c1ccc(C(F)(F)F)cc1 (stereo not given)
Haemonchus contortus [1]
  EC100: 0.032 ppm
[2]
  EC100: 0.032 ppm
Haemonchus contortus [9]
  Activity: 88%
[10]
  Activity: 19%

## CC(C#N)(COc1ccccc1Br)NC(=O)c1ccc(OC(F)(F)F)cc1 (stereo not given)
Haemonchus contortus [1]
  EC100: 0.032 ppm
[2]
  EC100: 0.032 ppm
Haemonchus contortus [9]
  Activity: 97%
[10]
  Activity: 99%

## CC(C#N)(COc1cc(F)c(F)cc1C(F)(F)F)NC(=O)c1ccc(C(F)(F)F)cc1 (stereo not given)
Haemonchus contortus [1]
  EC100: 0.032 ppm
[2]
  EC100: 0.032 ppm
Haemonchus contortus [3]
  Activity: 89%
[4]
  Activity: 91%
Haemonchus contortus [5]
  Activity: 94%
[6]
  Activity: 90%

## CC(C#N)(COc1ccccc1C(F)(F)F)NC(=O)c1ccccc1 (stereo not given)
Haemonchus contortus [1]
  EC100: 10 ppm
[2]
  EC100: >10 ppm

## CC(C#N)(COc1ccccc1Cl)NC(=O)c1ccc(C(F)(F)F)cc1F (stereo not given)
Haemonchus contortus [1]
  EC100: 0.32 ppm
[2]
  EC100: 0.32 ppm

## CC(C#N)(COc1cccc(Cl)c1Cl)NC(=O)c1ccc(C(F)(F)F)cc1 (stereo not given)
Haemonchus contortus [1]
  EC100: 0.1 ppm
[2]
  EC100: 0.1 ppm
Haemonchus contortus [9]
  Activity: 84%
[10]
  Activity: 67%

## CC(C#N)(COc1cc(F)ccc1Cl)NC(=O)c1ccc(OC(F)(F)F)cc1 (stereo not given)
Haemonchus contortus [1]
  EC100: 0.01 ppm
[2]
  EC100: 0.032 ppm
Haemonchus contortus [7]
  Activity: 92%
[8]
  Activity: 79%

## CC(C#N)(COc1ccccc1Cl)NC(=O)c1ccc(F)cc1 (stereo not given)
Haemonchus contortus [1]
  EC100: 3.2 ppm
[2]
  EC100: 1 ppm

## c1ccc2[nH]c(-c3cscn3)nc2c1 [THIABENDAZOLE]
Haemonchus contortus [1]
  EC100: 10 ppm
[2]
  EC100: 1 ppm

## CC(C#N)(COc1ccc(C#N)cc1C(F)(F)F)NC(=O)c1ccc(C(F)(F)F)cc1 (stereo not given)
Haemonchus contortus [1]
  EC100: 0.1 ppm
[2]
  EC100: 0.1 ppm
Haemonchus contortus [3]
  Activity: 97%
[4]
  Activity: 91%

## CC(C#N)(COc1ccccc1Cl)NC(=O)c1cccc(OC(F)(F)F)c1 (stereo not given)
Haemonchus contortus [1]
  EC100: >10 ppm
[2]
  EC100: 10 ppm

## CC(C#N)(COc1cc(F)c(F)cc1C(F)(F)F)NC(=O)c1ccc(OC(F)(F)F)cc1 (single isomer, unassigned; (-))
Haemonchus contortus [1]
  EC100: 0.0032 ppm
[2]
  EC100: 0.01 ppm

## CC(C#N)(COc1ccc(C#N)cc1C(F)(F)F)NC(=O)c1ccc(SC(F)(F)F)cc1 (stereo not given)
Haemonchus contortus [1]
  EC100: 0.032 ppm
[2]
  EC100: 0.032 ppm
Haemonchus contortus [3]
  Activity: 90%
[4]
  Activity: 98%
Haemonchus contortus [5]
  Activity: 92%
[6]
  Activity: 86%

## CCc1ccccc1OCC(C)(C#N)NC(=O)c1ccc(OC(F)(F)F)cc1 (stereo not given)
Haemonchus contortus [1]
  EC100: 0.32 ppm
[2]
  EC100: 0.32 ppm

## CC(C#N)(COc1c(F)cc(F)cc1F)NC(=O)c1ccc(OC(F)(F)F)cc1 (stereo not given)
Haemonchus contortus [1]
  EC100: >10 ppm
[2]
  EC100: >10 ppm

## CC(C#N)(COc1ccc(Cl)cc1Cl)NC(=O)c1ccc(OC(F)(F)F)cc1 (stereo not given)
Haemonchus contortus [1]
  EC100: 0.1 ppm
[2]
  EC100: 0.1 ppm
Haemonchus contortus [9]
  Activity: 94%
[10]
  Activity: 100%

## CC(C#N)(COc1ccccc1Cl)NC(=O)c1ccccc1C(F)(F)F (stereo not given)
Haemonchus contortus [1]
  EC100: >10 ppm
[2]
  EC100: >10 ppm

## CC(C#N)(COc1ccccc1)NC(=O)c1ccc(C(F)(F)F)cc1 (stereo not given)
Haemonchus contortus [1]
  EC100: >10 ppm
[2]
  EC100: >10 ppm

## CC(C#N)(COc1cc(C#N)ccc1C(F)(F)F)NC(=O)c1ccc(OC(F)(F)F)cc1 (stereo not given)
Haemonchus contortus [1]
  EC100: 0.01 ppm
[2]
  EC100: 0.032 ppm
Haemonchus contortus [3]
  Activity: 95%
[4]
  Activity: 85%
Haemonchus contortus [5]
  Activity: 97%
[6]
  Activity: 75%

## CC(C#N)(COc1cc(F)c(F)cc1C(F)(F)F)NC(=O)c1ccc(OC(F)(F)F)cc1 (single isomer, unassigned; (+))
Haemonchus contortus [1]
  EC100: 1 ppm
[2]
  EC100: 3.2 ppm

## C[C@@](C#N)(COc1cc(C#N)ccc1C(F)(F)F)NC(=O)c1ccc(SC(F)(F)F)cc1
Haemonchus contortus [1]
  EC100: 10 ppm
[2]
  EC100: >10 ppm

## CC(C#N)(COc1ccccc1C(F)(F)F)NC(=O)c1ccc(OC(F)(F)F)cc1 (stereo not given)
Haemonchus contortus [1]
  EC100: 0.01 ppm
[2]
  EC100: 0.01 ppm
Haemonchus contortus [9]
  Activity: 98%
[10]
  Activity: 97%

## CC(C#N)(COc1ccccc1F)NC(=O)c1ccc(C(F)(F)F)cc1 (stereo not given)
Haemonchus contortus [1]
  EC100: 1 ppm
[2]
  EC100: 1 ppm

## CC(C#N)(COc1cc(F)c(F)cc1C(F)(F)F)NC(=O)c1ccc(SC(F)(F)F)cc1 (stereo not given)
Haemonchus contortus [1]
  EC100: 0.032 ppm
[2]
  EC100: 0.032 ppm
Haemonchus contortus [3]
  Activity: 84%
[4]
  Activity: 98%
Haemonchus contortus [5]
  Activity: 73%
[6]
  Activity: 90%

## CC(C#N)(COc1cc(F)c(F)cc1Br)NC(=O)c1ccc(OC(F)(F)F)cc1 (stereo not given)
Haemonchus contortus [1]
  EC100: 0.01 ppm
[2]
  EC100: 0.032 ppm
Haemonchus contortus [7]
  Activity: 100%
[8]
  Activity: 97%

## CC(C#N)(COc1ccccc1Cl)NC(=O)c1ccc(OC(F)(F)F)cc1 (stereo not given)
Haemonchus contortus [1]
  EC100: 0.032 ppm
[2]
  EC100: 0.032 ppm

## c1ccc([C@H]2CN3CCSC3=N2)cc1 [LEVAMISOLE]
Haemonchus contortus [1]
  EC100: 0.32 ppm
[2]
  EC100: 10 ppm

## CC(C#N)(COc1ccccc1C(F)(F)F)NC(=O)c1ccc(-c2ccccc2)cc1 (stereo not given)
Haemonchus contortus [1]
  EC100: >10 ppm
[2]
  EC100: >10 ppm

## CC(C#N)(COc1cc(C#N)ccc1C(F)(F)F)NC(=O)c1ccc(SC(F)(F)F)cc1 (stereo not given)
Haemonchus contortus [1]
  EC100: 0.01 ppm
[2]
  EC100: 0.032 ppm
Haemonchus contortus [3]
  Activity: 100%
[4]
  Activity: 100%
Haemonchus contortus [5]
  Activity: 99%
[6]
  Activity: 84%

## CC(C#N)(COc1cccc(F)c1)NC(=O)c1ccc(OC(F)(F)F)cc1 (stereo not given)
Haemonchus contortus [1]
  EC100: 0.32 ppm
[2]
  EC100: 1 ppm

## CC(C#N)(COc1ccccc1Cl)NC(=O)c1ccc(Cl)cc1 (stereo not given)
Haemonchus contortus [1]
  EC100: 0.32 ppm
[2]
  EC100: 0.32 ppm
